The test system of series [1] is A549. As to the kind of experiment: Reduction in PPARgamma expression in human A549 cells assessed as increase in 100 ng/ml IL1-beta, TNF-alpha and IFN-gamma-induced PPARgamma down regulation normalized to beta-actin expression level at 50 ug/ml by Western blot analysis. It is filed as functional, cell-based. The procedure, abridged:
(§1)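 A549 cells starved 24 h, then 24 h with medium, cytokine mix (100 ng/ml each), or mix plus graded rifampin; whole-cell extracts immunoblotted with mouse anti-PPARγ, signal normalized to β-actin by densitometry; five experiments, mean ± SEM, unpaired t test.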
A general note: In western blotting, separated proteins are transferred to a membrane and probed.

The subject of series [2] is A549. Put plainly: Induction of NF-kappaB activation in human A549 cells assessed as fold increase in NF-kappaB/DNA binding at 50 ug/ml by electrophoretic mobility shift assay. It is filed as functional, cell-based. The procedure, abridged: (§2)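 Nuclear extracts from A549 cells 2 h after cytokine mix (IL-1β, TNF-α, IFN-γ) ± rifampin 50 μg/ml; 2 μl extract bound to biotin-labeled NF-κB consensus probe, 5% native PAGE in TBE, streptavidin-HRP chemiluminescence; specificity checked with cold NF-κB oligonucleotide.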
(A gel shift assay detects complexes by their altered migration in electrophoresis.)

Series [3] concerns A549. Put plainly: Effect on JNK phosphorylation in human A549 cells assessed as increase in IL1-beta, TNF-alpha and IFN-gamma-induced phosphorylation at 50 ug/ml after 15 to 30 mins by Western immunoblotting analysis. In kind it is functional, cell-based. Summed up: (§3)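 A549 cells serum/antibiotic-starved 24 h, then given cytokine mix (IL-1β, TNF-α, IFN-γ) with or without rifampin (50 μg/ml); total lysates at 15, 30, 60 min; 20–30 μg protein on 10% SDS-PAGE, immunoblotted for phospho-ERK1/2, phospho-JNK, phospho-p38 and total forms; ECL detection, densitometry.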

Series [4] has as its system A549. Put plainly: Effect on iNOS expression in human A549 cells assessed as fold increase in 100 ng/ml IL1-beta, TNF-alpha and IFN-gamma-stimulated iNOS mRNA expression at 10 ug/ml after 19 hrs by TaqMan real-time RT-PCR relative to control. It is filed as functional. The procedure, abridged: (§4)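 A549 cells starved 24 h, then 19 h with cytokine mix (100 ng/ml each) ± rifampin 10 or 50 μg/ml (DMSO stock diluted ≥1:1,000); 2 μg total RNA reverse transcribed (random hexamers), iNOS by TaqMan real-time RT-PCR normalized to β-actin; medium-only control set to 1; four experiments, mean ± SEM.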

In series [5] the test system is A549. Put plainly: Induction of iNOS expression in human A549 cells at 25 to 50 ug/ml by Western blot analysis. In kind it is functional, cell-based.
The subject of series [6] is A549. As to the kind of experiment: Effect on ERK1/2 phosphorylation in human A549 cells assessed as increase in IL1-beta, TNF-alpha and IFN-gamma-induced phosphorylation at 50 ug/ml after 15 to 30 mins by Western immunoblotting analysis. It is filed as functional, cell-based. Summed up:
as §3

Series [7] concerns A549. As to the kind of experiment: Induction of NF-kappaB activation in IL1-beta, TNF-alpha and IFN-gamma-stimulated human A549 cells assessed as fold increase in NF-kappaB/DNA binding at 50 ug/ml by electrophoretic mobility shift assay. In kind it is functional. The procedure, abridged: as §2
In series [8] the test system is A549. Put plainly: Effect on PPARgamma expression in human A549 cells assessed as decrease in PPARgamma expression normalized to beta-actin expression level at 50 ug/ml by Western blot analysis. It is filed as functional, cell-based. Summed up:
as §1

In series [9] the test system is A549. Put plainly: Effect on p38 phosphorylation in human A549 cells assessed as increase in IL1-beta, TNF-alpha and IFN-gamma-induced phosphorylation at 50 ug/ml after 15 to 30 mins by Western immunoblotting analysis. It is filed as functional, cell-based. Summed up:
as §3

For series [10], the system named is A549. As to the kind of experiment: Effect on NF-kappaB activation in 100 ng/ml IL-1beta, TNF-alpha and IFN-gamma-stimulated human A549 cells assessed as degradation of inhibitory subunit IkappaB measured upto 3 hrs at 50 ug/ml by Western blot analysis. In kind it is functional, cell-based. The procedure, abridged: (§5)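 A549 cells (2 × 10⁶/dish) starved 24 h, then exposed to cytokine mix (100 ng/ml each) ± rifampin 50 μg/ml, or rifampin alone; lysates taken over time (30 min to 3 h), 20–30 μg protein immunoblotted for IκB, ECL detection, densitometry; three experiments.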

The test system of series [11] is A549. As to the kind of experiment: Effect on NF-kappaB activation in human A549 cells assessed as degradation of inhibitory subunit IkappaB after 30 mins at 50 ug/ml by Western blot analysis. In kind it is functional, cell-based. Summed up:
as §5

For series [12], the system named is A549. As to the kind of experiment: Effect on NF-kappaB activation in 100 ng/ml IL-1beta, TNF-alpha and IFN-gamma-stimulated human A549 cells assessed as degradation of inhibitory subunit IkappaB at 50 ug/ml by Western blot analysis. In kind it is functional, cell-based. Summed up:
as §5

Series [13] concerns the target Nitric oxide synthase, inducible (Homo sapiens) (UniProt P35228). Put plainly: Effect on iNOS in human A549 cells assessed as increase in iNOS mRNA expression at 50 ug/ml after 19 hrs by TaqMan real-time RT-PCR relative to control. It is filed as cell-based. Summed up: as §4
(Quantitative PCR measures a nucleic acid by following its amplification.)

In series [14] the test system is A549. As to the kind of experiment: Induction of iNOS expression in human A549 cells at 25 to 50 ug/ml by Western blot analysis in presence of IFN-gamma. It is filed as functional, cell-based. Summed up: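 A549 cells starved 24 h, then given rifampin with IFN-γ, each agent alone, or cytokine mix; total cell extracts prepared 20 h after stimulation and immunoblotted with rabbit anti-iNOS, ECL detection.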

The subject of the next series is HT-29. As to the kind of experiment: Effect on iNOS expression in human HT-29 cells assessed as increase in 100 ng/ml IL1-beta, TNF-alpha and IFN-gamma-stimulated iNOS […] expression normalized to beta-actin expression level at 10 to 50 ug/ml after 24 hrs by Western blot analysis. In kind it is functional, cell-based.
A short description of series [15]: Cmax in serum of human patient undergoing fibre-optic bronchoscopy at 600 mg, po administered as single dose. The arrangement: dose 600 mg, route oral. It is filed as ADME, organism-based.
Series [16] relates to A549. As to the kind of experiment: Effect on STAT-1 phosphorylation in human A549 cells assessed as increase in IL1-beta, TNF-alpha and IFN-gamma-induced phosphorylation at 50 ug/ml after 15 to 30 mins by Western immunoblotting analysis. It is filed as functional, cell-based. Summed up: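 A549 cells starved 24 h in serum- and antibiotic-free medium, treated with cytokine mix (IL-1β, TNF-α, IFN-γ) ± rifampin; total lysates immunoblotted (10% SDS-PAGE, PVDF) with rabbit anti-phospho-STAT-1; ECL detection with densitometry.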

A further series deals with DLD-1. As to the kind of experiment: Effect on iNOS expression in human DLD1 cells assessed as increase in 100 ng/ml IL1-beta, TNF-alpha and IFN-gamma-stimulated iNOS […] expression normalized to beta-actin expression level at 10 to 50 ug/ml after 24 hrs by Western blot analysis. In kind it is functional, cell-based.
Series [17] has as its system A549. Put plainly: Effect on iNOS expression in human A549 cells assessed as fold increase in 100 ng/ml IL1-beta, TNF-alpha and IFN-gamma-stimulated iNOS mRNA expression at 50 ug/ml after 19 hrs by TaqMan real-time RT-PCR relative to control. It is filed as functional. The procedure, abridged: as §4

Activity calls are given as the source filed them. The calls are words filed in the database; no cut-off is given here.

Chain of Nitric oxide synthase, inducible (Homo sapiens) (P35228 whole entry): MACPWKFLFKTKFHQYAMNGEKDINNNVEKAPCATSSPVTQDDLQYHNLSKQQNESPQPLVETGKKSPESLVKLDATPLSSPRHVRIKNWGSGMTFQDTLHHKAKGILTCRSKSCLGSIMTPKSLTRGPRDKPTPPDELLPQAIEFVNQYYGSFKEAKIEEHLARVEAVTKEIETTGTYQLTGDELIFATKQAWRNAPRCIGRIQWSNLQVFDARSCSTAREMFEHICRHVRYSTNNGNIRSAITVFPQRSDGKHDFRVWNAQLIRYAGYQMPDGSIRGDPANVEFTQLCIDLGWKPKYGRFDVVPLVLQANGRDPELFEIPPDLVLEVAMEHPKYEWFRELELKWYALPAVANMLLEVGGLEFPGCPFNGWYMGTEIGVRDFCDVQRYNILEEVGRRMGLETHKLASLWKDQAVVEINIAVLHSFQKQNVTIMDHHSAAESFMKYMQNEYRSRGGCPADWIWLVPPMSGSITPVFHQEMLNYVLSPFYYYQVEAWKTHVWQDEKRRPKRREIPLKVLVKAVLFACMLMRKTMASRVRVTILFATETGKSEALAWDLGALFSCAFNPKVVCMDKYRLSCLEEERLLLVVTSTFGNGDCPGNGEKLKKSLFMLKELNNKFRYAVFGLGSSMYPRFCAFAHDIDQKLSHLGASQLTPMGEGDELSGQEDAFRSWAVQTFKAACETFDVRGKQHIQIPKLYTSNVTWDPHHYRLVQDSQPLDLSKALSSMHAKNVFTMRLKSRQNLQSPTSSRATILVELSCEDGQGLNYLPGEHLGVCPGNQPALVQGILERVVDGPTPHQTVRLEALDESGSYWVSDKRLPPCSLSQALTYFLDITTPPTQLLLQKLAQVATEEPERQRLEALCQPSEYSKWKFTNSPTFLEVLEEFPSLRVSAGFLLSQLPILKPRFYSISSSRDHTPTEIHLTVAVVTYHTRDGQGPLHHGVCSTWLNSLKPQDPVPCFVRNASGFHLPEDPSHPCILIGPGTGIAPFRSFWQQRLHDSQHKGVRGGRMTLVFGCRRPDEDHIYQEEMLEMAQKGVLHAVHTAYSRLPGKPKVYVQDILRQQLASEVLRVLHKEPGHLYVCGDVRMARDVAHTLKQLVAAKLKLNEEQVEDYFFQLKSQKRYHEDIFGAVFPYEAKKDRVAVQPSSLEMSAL

As a reminder, the Cmax is the peak of the concentration-time curve. On to `CO[C@H]1/C=C/O[C@@]2(C)Oc3c(C)c(O)c4c(O)c(c(/C=N/N5CCN(C)CC5)c(O)c4c3C2=O)NC(=O)/C(C)=C\C=C\[C@H](C)[C@H](O)[C@@H](C)[C@@H](O)[C@@H](C)[C@H](OC(C)=O)[C@@H]1C` [RIFAMPIN], for which the outcome with A549 [1], in the series with A549 [2], with A549 [10], in the series on A549 [11], with A549 [12] and with A549 [14] was Active. The outcome (with A549 [3]; with A549 [5]; in the series on A549 [6]; in the series with A549 [8]; in the series with A549 [9]; in series [13]) was inactive. Further, the result with A549 [16] and in the series with DLD-1 was inactive. The figures for the “fold change (FC)” value with A549 [4], in the series with A549 [7] and with A549 [17] were 1.9, 2.1 and 4, respectively. The Activity entry with HT-29 is “Dose-dependent effect”. In series [15], this compound yielded a Cmax of 15000 ng/mL.

For the origin of these results see ChEMBL document CHEMBL1687724, “Roles of NF-kappaB activation and peroxisome proliferator-activated receptor gamma inhibition in the effect of rifampin on inducible nitric oxide synthase transcription in human lung epithelial cells” (Antimicrob Agents Chemother, 2009).
